Data set [1] deals with T1, Gamma-secretase (Homo sapiens) (UniProt Q96BI3+Q9NZ42+Q8WW43+P49768+Q92542+P49810). Description: Inhibition of human gamma-secretase assessed as inhibition of amyloid beta 40 production using recombinant APP C100FLAG as substrate at 100 uM after 4 hrs by ELISA relative to control. It counts as protein-complex assay. The essentials: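 Purified human γ-secretase complex incubated with recombinant C100 FLAG substrate in 0.2% CHAPSO/HEPES, pH 7.5. Compound added from DMSO stock to a final 100 μM with 1% final DMSO. Reaction run 4 h at 37°C and stopped with 0.5% SDS. Aβ40 quantified by specific ELISA and expressed as percent inhibition versus DMSO control.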

Data set [2] can be described thus: Metabolic stability of the compound in rat liver microsomes assessed as parent compound remaining after 60 mins. As to conditions: read-out: Stability. The format is ADME. Background: Liver microsomes are vesicles of endoplasmic reticulum, rich in cytochrome P450 enzymes.
Data set [3] in a line: Permeability of the compound from apical to basolateral side. Conditions: not told; read-out: permeability. It counts as ADME.
In data set [4] the target is T1, Gamma-secretase (Homo sapiens). Description: Inhibition of human gamma-secretase assessed as inhibition of notch1 processing at 100 uM using N100Flag as substrate by western blot analysis. The format is protein-complex assay. (A western blot detects proteins with antibodies after separation by electrophoresis.)
The nature of data set [5]: Lipophilicity, logD of the compound. It counts as physicochemical. As to conditions: octanol/water.
Data set [6] in a line: Protein binding in human plasma. The format is ADME, cell-free. Conditions: read-out: PPB (converted).
Data set [7] is described as follows: Metabolic stability of the compound in human liver microsomes assessed as parent compound remaining after 60 mins. It counts as ADME. As to conditions: read-out: Stability.
In another data set the target is Gamma-secretase. Description: Inhibition of gamma-secretase (unknown origin) assessed as inhibition of amyloid beta 42 production by cell-based assay. More on the design: species or system Homo sapiens.
For data set [8], the target named is T1, Gamma-secretase (Homo sapiens). The experiment in a line: Inhibition of gamma-secretase (unknown origin) assessed as inhibition of amyloid beta 42 production at 100 uM by cell-based assay.

Active and inactive are the calls of the source. The rule behind the calls is not given here.

By inhibition is commonly meant the percentage by which the read-out fell short of the control. As usually defined, the logD is the decadic logarithm of the distribution of all forms, ionised or not, between an organic phase and buffer at a given pH. Low values mean lower lipophilicity, high ones higher lipophilicity. By IC50 is commonly meant the concentration that gives 50% inhibition.

Regarding `CC(C)N(Cc1ccccc1)c1ncc2cc(-c3c(Cl)cccc3Cl)c(=O)n(C)c2n1`, the inhibition in data set [1] was 90%. Further, the remaining at 1 h in data set [2] is 4%; in data set [7], 72%. Also, in data set [3], the Papp A→B is 2.3 ×10⁻⁶ cm/s. Moreover, the inhibition entry in data set [4] was “inactive”. The same molecule had a logD in [5] above 4. Moreover, in data set [6], the fraction unbound is 0.057.

As to `CSc1ccc(Nc2ncc3cc(-c4c(Cl)cccc4Cl)c(=O)n(C)c3n2)cc1`, the inhibition in data set [1] turned out to be 47%. The inhibition entry in data set [4] is “inactive”. For the same molecule, the IC50 at Gamma-secretase stood at 26 µM.

As for `CC(C)Nc1ncc2cc(-c3c(Cl)cccc3Cl)c(=O)n(C)c2n1`, the inhibition in [1] came to 0%. Besides, the inhibition entry in data set [4] is “inactive”.

With `CCCCCCNc1ncc2cc(-c3c(Cl)cccc3Cl)c(=O)n(C)c2n1`, the inhibition in data set [1] was found to be 53%. Also, the inhibition entry in data set [4] was “Active”.

Regarding `COc1ccc(Nc2ncc3cc(-c4c(Cl)cccc4Cl)c(=O)n(C)c3n2)cc1`, the inhibition in [1] was found to be 47%. The inhibition entry in [4] is “inactive”.

On to `Cn1c(=O)c(-c2c(Cl)cccc2Cl)cc2cnc(Nc3ccc(C(F)(F)F)cc3)nc21`, for which the inhibition in data set [1] was 12%.

On to `Cn1c(=O)c(-c2c(Cl)cccc2Cl)cc2cnc(Nc3ccccc3)nc21`, for which the inhibition in data set [1] came out at 26%.

Regarding `CN1CCN(c2ncc3cc(-c4c(Cl)cccc4Cl)c(=O)n(C)c3n2)CC1`, the inhibition in [1] was 0%; in data set [8], 7%. Also, the inhibition result in data set [4] was “inactive”.

With `Cn1c(=O)c(-c2c(Cl)cccc2Cl)cc2cnc(NCc3ccccc3)nc21`, the inhibition in data set [1] amounted to 0%.

In the case of `Cn1c(=O)c(-c2c(Cl)cccc2Cl)cc2cnc(N3CCN(c4ncccn4)CC3)nc21`, the inhibition in data set [1] was found to be 0%.

Take `CN(CCc1ccccc1)c1ncc2cc(-c3c(Cl)cccc3Cl)c(=O)n(C)c2n1`: the inhibition in data set [1] is 48%. For the same molecule, the inhibition entry in data set [4] was “inactive”.

In the case of `Cn1c(=O)c(-c2c(Cl)cccc2Cl)cc2cnc(N3CCN(c4ccccn4)CC3)nc21`, the inhibition in data set [1] amounted to 0%.

`Cn1c(=O)c(-c2c(Cl)cccc2Cl)cc2cnc(NCc3ccccn3)nc21`: the inhibition in data set [1] was found to be 59%. Further, the inhibition entry in data set [4] was “inactive”.

As to `Cn1c(=O)c(-c2c(Cl)cccc2Cl)cc2cnc(N3CCN(Oc4cccnc4)CC3)nc21`, the inhibition in [1] and in data set [8] was 0% throughout.

Regarding `Cn1c(=O)c(-c2c(Cl)cccc2Cl)cc2cnc(N3CCN(CC4CCCO4)CC3)nc21` (configuration not stated), the inhibition in data set [1] was found to be 0%.

As for `Cn1c(=O)c(-c2c(F)cccc2F)cc2cnc(N3CCN(c4ccc(F)cc4)CC3)nc21`, the inhibition in data set [1] was 20%. The inhibition entry in data set [4] is “Active”.

Regarding `CSc1cccc(Nc2ncc3cc(-c4c(Cl)cccc4Cl)c(=O)n(C)c3n2)c1`, the inhibition in data set [1] worked out at 0%. The inhibition result in data set [4] is “inactive”.

`Cn1c(=O)c(-c2ccc(Cl)cc2)cc2cnc(N3CCN(c4ccc(F)cc4)CC3)nc21`: in data set [1], the inhibition was 0%.

As to `Cn1c(=O)c(-c2c(Cl)cccc2Cl)cc2cnc(N3CCN(c4ccc(F)cc4)CC3)nc21`, the inhibition in [1] stood at 68%. Further, the remaining at 1 h in data set [2] turned out to be 72%; in [7], 74%. Also, the Papp A→B in data set [3] amounted to 0.1 ×10⁻⁶ cm/s. Besides, the inhibition entry in data set [4] is “inactive”. The logD in [5] was above 4. Also, the fraction unbound in data set [6] is 0.011. For the same molecule, the IC50 on Gamma-secretase was 2.7 µM.

In the case of `Cn1c(=O)ccc2cnc(N3CCN(c4ccc(F)cc4)CC3)nc21`, in [1], the inhibition was 0%.

`Cn1c(=O)c(-c2ccccc2)cc2cnc(N3CCN(c4ccc(F)cc4)CC3)nc21`: in data set [1], the inhibition is 14%. In data set [4], the inhibition entry was “Active”.

`CC(C)N(Cc1cc(F)cc(F)c1)c1ncc2cc(-c3c(Cl)cccc3Cl)c(=O)n(C)c2n1`: in data set [1], the inhibition amounted to 73%. Also, the inhibition entry in [4] was “Active”.

With `CC(C)N(Cc1ccc(Cl)c(Cl)c1)c1ncc2cc(-c3c(Cl)cccc3Cl)c(=O)n(C)c2n1`, the inhibition in data set [1] stood at 50%. Also, in data set [4], the inhibition entry is “inactive”.

Consider `Cn1c(=O)c(-c2ccc(C(C)(C)C)cc2)cc2cnc(N3CCN(c4ccc(F)cc4)CC3)nc21`, for which the inhibition in [1] was determined as 2%.
